By MIC is commonly meant the smallest concentration in the dilution series that meets the test's criterion for growth inhibition. A high value points to a less susceptible organism.

Converted amounts (≈) assume the structure as drawn. A value given as a limit tells only on which side of the number the result lay.

Type in all cases: functional
Assay [1] relates to Staphylococcus aureus. The assay can be described thus: Antibacterial activity against Staphylococcus aureus ATCC 25923 after 16 to 18 hrs by serial plate dilution method. In outline:
(§1)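 Drug serially diluted in Mueller–Hinton broth in tubes, adjusted to pH 5.0 with phosphate buffer. Inoculated with standardized bacterial suspension and incubated 16–18 h at 37 °C. MIC taken as lowest concentration with no visible growth.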

The subject of assay [2] is Pseudomonas aeruginosa. The assay can be described thus: Antibacterial activity against Pseudomonas aeruginosa ATCC 27853 after 16 to 18 hrs by serial plate dilution method. In outline:
as §1

For assay [3], the system named is Pseudomonas aeruginosa. The experiment in a line: Antibacterial activity against Pseudomonas aeruginosa ATCC 27853 at MIC after 3 to 4 days by agar well diffusion method. On the technique in general: A growth-free zone around the sample is the usual read-out of agar diffusion tests.
The subject of assay [4] is Aspergillus flavus. The experiment in a line: Antifungal activity against Aspergillus flavus NCIM 524 at MIC after 3 to 4 days by agar well diffusion method. In outline: (§2)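 Sabouraud agar (peptone, D-glucose, agar; pH 5.7) seeded with spore suspension made by transferring a loopful of fungus to 3 mL normal saline. Excess decanted, plates dried 1 h at 37 °C. Compounds in DMSO at MIC added to punched wells; DMSO control. Triplicate plates kept 3–4 days at 37 °C.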

Assay [5] concerns Talaromyces marneffei. The assay can be described thus: Antifungal activity against recultured Penicillium marneffei by serial plate dilution method.
The subject of assay [6] is Escherichia coli. The assay can be described thus: Antibacterial activity against Escherichia coli ATCC 25922 at MIC after 3 to 4 days by agar well diffusion method.
Assay [7] relates to Klebsiella pneumoniae. The assay can be described thus: Antibacterial activity against recultured Klebsiella pneumoniae at MIC after 3 to 4 days by agar well diffusion method.
Assay [8] deals with Talaromyces marneffei. The experiment in a line: Antifungal activity against recultured Penicillium marneffei at MIC after 3 to 4 days by agar well diffusion method. Summed up: as §2
The subject of assay [9] is Staphylococcus aureus. The experiment in a line: Antibacterial activity against Staphylococcus aureus ATCC 25923 at MIC after 3 to 4 days by agar well diffusion method.
For assay [10], the system named is Aspergillus flavus. The assay can be described thus: Antifungal activity against Aspergillus flavus NCIM 524 by serial plate dilution method.
Assay [11] deals with Klebsiella pneumoniae. The assay can be described thus: Antibacterial activity against recultured Klebsiella pneumoniae after 16 to 18 hrs by serial plate dilution method. Summed up: as §1
Assay [12] has as its system Escherichia coli. The experiment in a line: Antibacterial activity against Escherichia coli ATCC 25922 after 16 to 18 hrs by serial plate dilution method. Summed up:
as §1

Assay [13] concerns Trichophyton mentagrophytes. The experiment in a line: Antifungal activity against recultured Trichophyton mentagrophytes by serial plate dilution method.
For assay [14], the system named is Aspergillus fumigatus. The assay can be described thus: Antifungal activity against Aspergillus fumigatus NCIM 902 by serial plate dilution method.
In assay [15] the test system is Aspergillus fumigatus. The assay can be described thus: Antifungal activity against Aspergillus fumigatus NCIM 902 at MIC after 3 to 4 days by agar well diffusion method. Summed up:
as §2

In assay [16] the test system is Trichophyton mentagrophytes. The assay can be described thus: Antifungal activity against recultured Trichophyton mentagrophytes at MIC after 3 to 4 days by agar well diffusion method. In outline: as §2

Take `FC(F)(F)c1cccc2c(NC3CC3)c(-c3nnc(S)n3-c3ccccc3)cnc12`: the minimum inhibitory concentration (MIC) against Staphylococcus aureus [1], with Pseudomonas aeruginosa [2], in the assay with Talaromyces marneffei [5], in the assay on Aspergillus flavus [10], with Klebsiella pneumoniae [11] and against Escherichia coli [12] was 6.25 mg/L (≈ 14.6 µM) throughout. In addition, the MIC (in assay [13]; with Aspergillus fumigatus [14]) was 6.25 mg/L (≈ 14.6 µM) in each case. Further, the “inhibition zone (IZ)” value in the assay on Pseudomonas aeruginosa [3] was found to be 16 mm; in the assay on Aspergillus flavus [4] it was 16 mm; in the assay with Escherichia coli [6], 20 mm; in the assay with Klebsiella pneumoniae [7] it was 16 mm; in the assay on Talaromyces marneffei [8] it was 16 mm; in the assay on Staphylococcus aureus [9], 16 mm. Besides, the “inhibition zone (IZ)” value in the assay on Aspergillus fumigatus [15] is reported as 16 mm; in assay [16], 20 mm.
For the compound `FC(F)(F)c1cccc2c(Cl)c(-c3nnc(S)n3Cc3ccccc3)cnc12`, the minimum inhibitory concentration (MIC) in the assay on Staphylococcus aureus [1], against Pseudomonas aeruginosa [2], in the assay with Talaromyces marneffei [5], in the assay with Aspergillus flavus [10], with Klebsiella pneumoniae [11] and in the assay on Escherichia coli [12] was 50 mg/L (≈ 119 µM) in each case. The MIC (in assay [13]; in the assay with Aspergillus fumigatus [14]) was 50 mg/L (≈ 119 µM) each time. The “inhibition zone (IZ)” value with Pseudomonas aeruginosa [3], in the assay on Aspergillus flavus [4], in the assay with Escherichia coli [6], in the assay with Klebsiella pneumoniae [7], with Talaromyces marneffei [8] and with Staphylococcus aureus [9] was below 10 mm in each case. The “inhibition zone (IZ)” value (with Aspergillus fumigatus [15]; in [16]) was below 10 mm throughout.
As for `FC(F)(F)c1cccc2c(NC3CC3)c(-c3nnc(S)n3Cc3ccccc3)cnc12`, the MIC against Staphylococcus aureus [1], against Pseudomonas aeruginosa [2], in the assay on Talaromyces marneffei [5], with Aspergillus flavus [10], with Klebsiella pneumoniae [11] and against Escherichia coli [12] was 6.25 mg/L (≈ 14.2 µM) throughout. Further, the MIC (in assay [13]; in the assay on Aspergillus fumigatus [14]) was 6.25 mg/L (≈ 14.2 µM) each time. For the same compound, the “inhibition zone (IZ)” value with Pseudomonas aeruginosa [3] worked out at 16 mm; in the assay with Aspergillus flavus [4], 16 mm; in the assay on Escherichia coli [6], 20 mm; with Klebsiella pneumoniae [7], 16 mm; in the assay on Talaromyces marneffei [8], 16 mm; in the assay on Staphylococcus aureus [9], 16 mm. Moreover, the “inhibition zone (IZ)” value in the assay on Aspergillus fumigatus [15] is 16 mm; in assay [16], 20 mm.
In the case of `Oc1c(-c2nnc(S)n2Cc2ccccc2)cnc2c(C(F)(F)F)cccc12`, the MIC against Staphylococcus aureus [1], in the assay with Pseudomonas aeruginosa [2], against Talaromyces marneffei [5], against Aspergillus flavus [10], in the assay on Klebsiella pneumoniae [11] and in the assay on Escherichia coli [12] was 50 mg/L (≈ 124 µM) each time. Further, the MIC (in assay [13]; against Aspergillus fumigatus [14]) was 50 mg/L (≈ 124 µM) each time. For the same compound, the “inhibition zone (IZ)” value in the assay on Pseudomonas aeruginosa [3], in the assay with Aspergillus flavus [4], in the assay on Escherichia coli [6], with Klebsiella pneumoniae [7], in the assay with Talaromyces marneffei [8] and in the assay with Staphylococcus aureus [9] was below 10 mm in each case. In addition, the “inhibition zone (IZ)” value (with Aspergillus fumigatus [15]; in assay [16]) was below 10 mm in each case.
Regarding `Oc1c(-c2nnc(S)n2-c2ccccc2)cnc2c(C(F)(F)F)cccc12`, the minimum inhibitory concentration (MIC) against Staphylococcus aureus [1], in the assay with Pseudomonas aeruginosa [2], in the assay with Talaromyces marneffei [5], in the assay on Aspergillus flavus [10], against Klebsiella pneumoniae [11] and in the assay with Escherichia coli [12] was 6.25 mg/L (≈ 16.1 µM) throughout. The minimum inhibitory concentration (MIC) (in [13]; with Aspergillus fumigatus [14]) was 6.25 mg/L (≈ 16.1 µM) in each case. Also, the “inhibition zone (IZ)” value with Pseudomonas aeruginosa [3] is given as 16 mm; in the assay with Aspergillus flavus [4], 16 mm; in the assay with Escherichia coli [6] it was 20 mm; with Klebsiella pneumoniae [7], 16 mm; with Talaromyces marneffei [8], 16 mm; in the assay on Staphylococcus aureus [9], 16 mm. The “inhibition zone (IZ)” value with Aspergillus fumigatus [15] was determined as 16 mm; in assay [16] it was 20 mm.
With `COCCn1c(S)nnc1-c1cnc2c(C(F)(F)F)cccc2c1O`, the minimal inhibitory concentration (MIC) against Staphylococcus aureus [1], in the assay with Pseudomonas aeruginosa [2], against Talaromyces marneffei [5], against Aspergillus flavus [10], with Klebsiella pneumoniae [11] and in the assay with Escherichia coli [12] was 6.25 mg/L (≈ 16.9 µM) throughout. Also, the MIC (in [13]; in the assay on Aspergillus fumigatus [14]) was 6.25 mg/L (≈ 16.9 µM) each time. Moreover, the “inhibition zone (IZ)” value turned out to be 16 mm in the assay with Pseudomonas aeruginosa [3]; 16 mm with Aspergillus flavus [4]; 20 mm in the assay with Escherichia coli [6]; 16 mm in the assay with Klebsiella pneumoniae [7]; 16 mm with Talaromyces marneffei [8]; 16 mm in the assay on Staphylococcus aureus [9]. Besides, the “inhibition zone (IZ)” value turned out to be 16 mm with Aspergillus fumigatus [15] and 20 mm in assay [16].
Turning to `FC(F)(F)c1cccc2c(N3CCN(C4CCCCC4)CC3)c(-c3nnc(S)n3Cc3ccccc3)cnc12`, the minimum inhibitory concentration (MIC) against Staphylococcus aureus [1] was determined as 6.25 mg/L (≈ 11.3 µM); against Pseudomonas aeruginosa [2] it was 50 mg/L (≈ 90.5 µM); against Talaromyces marneffei [5] it was 50 mg/L (≈ 90.5 µM); against Aspergillus flavus [10] it was 50 mg/L (≈ 90.5 µM); with Klebsiella pneumoniae [11], 50 mg/L (≈ 90.5 µM); against Escherichia coli [12], 50 mg/L (≈ 90.5 µM). In addition, the MIC (in assay [13]; with Aspergillus fumigatus [14]) was 50 mg/L (≈ 90.5 µM) in each case. Moreover, the “inhibition zone (IZ)” value was below 10 mm in the assay with Pseudomonas aeruginosa [3]; below 10 mm in the assay with Aspergillus flavus [4]; below 10 mm in the assay on Escherichia coli [6]; below 10 mm in the assay with Klebsiella pneumoniae [7]; below 10 mm with Talaromyces marneffei [8]; 16 mm in the assay with Staphylococcus aureus [9]. The “inhibition zone (IZ)” value (in the assay on Aspergillus fumigatus [15]; in assay [16]) was below 10 mm each time.
As for `CC(C)(C)CCNc1c(-c2nnc(S)n2-c2ccccc2)cnc2c(C(F)(F)F)cccc12`, the MIC against Staphylococcus aureus [1], against Pseudomonas aeruginosa [2], against Talaromyces marneffei [5], with Aspergillus flavus [10], in the assay with Klebsiella pneumoniae [11] and against Escherichia coli [12] was 6.25 mg/L (≈ 13.3 µM) throughout. Moreover, the minimum inhibitory concentration (MIC) (in assay [13]; against Aspergillus fumigatus [14]) was 6.25 mg/L (≈ 13.3 µM) each time. Also, the “inhibition zone (IZ)” value worked out at 16 mm with Pseudomonas aeruginosa [3]; 16 mm in the assay with Aspergillus flavus [4]; 20 mm in the assay with Escherichia coli [6]; 16 mm in the assay with Klebsiella pneumoniae [7]; 16 mm with Talaromyces marneffei [8]; 16 mm with Staphylococcus aureus [9]. The “inhibition zone (IZ)” value is recorded as 16 mm in the assay on Aspergillus fumigatus [15] and 20 mm in assay [16].
In the case of `NCCN1CCN(c2c(-c3nnc(S)n3Cc3ccccc3)cnc3c(C(F)(F)F)cccc23)CC1`, the MIC in the assay with Staphylococcus aureus [1] worked out at 50 mg/L (≈ 97.4 µM); against Pseudomonas aeruginosa [2], 50 mg/L (≈ 97.4 µM); against Talaromyces marneffei [5] it was 50 mg/L (≈ 97.4 µM); against Aspergillus flavus [10], 50 mg/L (≈ 97.4 µM); against Klebsiella pneumoniae [11] it was 50 mg/L (≈ 97.4 µM); against Escherichia coli [12], 6.25 mg/L (≈ 12.2 µM). Further, the MIC (in [13]; against Aspergillus fumigatus [14]) was 50 mg/L (≈ 97.4 µM) throughout. The “inhibition zone (IZ)” value with Pseudomonas aeruginosa [3] was below 10 mm; in the assay with Aspergillus flavus [4], below 10 mm; with Escherichia coli [6], 20 mm; in the assay on Klebsiella pneumoniae [7], below 10 mm; with Talaromyces marneffei [8], below 10 mm; in the assay with Staphylococcus aureus [9] it was below 10 mm. Also, the “inhibition zone (IZ)” value (in the assay on Aspergillus fumigatus [15]; in assay [16]) was below 10 mm in each case.
`FC(F)(F)c1cccc2c(NC3CCCCC3)c(-c3nnc(S)n3-c3ccccc3)cnc12`: the minimal inhibitory concentration (MIC) against Staphylococcus aureus [1], against Pseudomonas aeruginosa [2], against Talaromyces marneffei [5], in the assay on Aspergillus flavus [10], against Klebsiella pneumoniae [11] and with Escherichia coli [12] was 6.25 mg/L (≈ 13.3 µM) throughout. Further, the MIC (in [13]; in the assay with Aspergillus fumigatus [14]) was 6.25 mg/L (≈ 13.3 µM) in each case. In addition, the “inhibition zone (IZ)” value in the assay with Pseudomonas aeruginosa [3] was 16 mm; with Aspergillus flavus [4], 16 mm; in the assay with Escherichia coli [6] it was 20 mm; in the assay on Klebsiella pneumoniae [7], 16 mm; in the assay on Talaromyces marneffei [8] it was 16 mm; in the assay with Staphylococcus aureus [9], 16 mm. Also, the “inhibition zone (IZ)” value in the assay on Aspergillus fumigatus [15] was 16 mm; in assay [16], 20 mm.
As to `FC(F)(F)c1cccc2c(Cl)c(-c3nnc(S)n3-c3ccccc3)cnc12`, the MIC in the assay on Staphylococcus aureus [1], in the assay with Pseudomonas aeruginosa [2], in the assay with Talaromyces marneffei [5], in the assay on Aspergillus flavus [10], in the assay with Klebsiella pneumoniae [11] and with Escherichia coli [12] was 6.25 mg/L (≈ 15.4 µM) throughout. Further, the minimal inhibitory concentration (MIC) (in assay [13]; with Aspergillus fumigatus [14]) was 6.25 mg/L (≈ 15.4 µM) throughout. Further, the “inhibition zone (IZ)” value in the assay on Pseudomonas aeruginosa [3] came to 16 mm; in the assay on Aspergillus flavus [4], 16 mm; with Escherichia coli [6], 20 mm; with Klebsiella pneumoniae [7] it was 16 mm; in the assay with Talaromyces marneffei [8], 16 mm; in the assay with Staphylococcus aureus [9], 16 mm. Besides, the results for the “inhibition zone (IZ)” value (with Aspergillus fumigatus [15]; in [16]) were 16 mm and 20 mm, respectively.

These data come from ChEMBL document CHEMBL1155347, “Synthesis and antimicrobial activities of novel quinoline derivatives carrying 1,2,4-triazole moiety” (2009).
